Calls of active or inactive are those of the source. The rule behind the calls is not given here.
How the values were obtained:
[1] = test system: HS27; test: Cytotoxicity against human HS27 cells assessed as cell death at 100 uM measured after 48 hrs by Hoechst 33342/propidium iodide staining based imaging analysis relative to control; details: hs27, 48 h
In short: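 HS-27 fibroblasts in DMEM with 10% FBS and penicillin/streptomycin at 37 °C, 5% CO2, seeded at 3,000 cells/well. Treated 48 h with DMSO-dissolved compound (0.5–100 µM range) in quadruplicate. Hoechst 33342 and PI were added 2 h before imaging, and Hoechst/PI-colocalised nuclei were scored as dead. Controls were DMSO vehicle, H2O2 and untreated cells.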

[2] = species: Homo sapiens; test: Selectivity ratio of IC50 for inhibition of transport activity of human GLUT4 expressed in hexose transporter deficient W4000fgy1 erg4 yeast cells to IC50 for inhibition of transport activity of human GLUT1 expressed in hexose transporter deficient VW4000fgy1 yeast cells; type: cell-based
In short: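 GLUT1 (VW4000fgy1) or GLUT4 (VW4000fgy1erg4) hxt0 yeast were grown on maltose and then glucose and resuspended in PBS pH 7.4 at OD600 ~10. Compound was used at 0.1–100 μM, final 1% DMSO. Uptake of 5 mM 14C-glucose over 10 min was stopped with ice-cold quench buffer, filtered and counted by scintillation. IC50 was taken from dose-response curves of three independent measurements.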

[3] = test system: CCRF-CEM; test: Induction of apoptosis in human CCRF-CEM cells assessed as activation of caspase 3 at 10 uM measured after 6 hrs by Western blot analysis; type: functional, cell-based
In short: (§1)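 CEM cells were treated with 10 µM for 6 h. Untreated cells were the negative control and staurosporine the positive control. Cells were washed with cold PBS, lysed in Laemmli buffer with protease inhibitors, sonicated and quantified. Blots were blocked 45 min in PBS-Tween-5% milk, with primary antibody 3 h and secondary 1 h at room temperature.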

[4] = target: T1, Solute carrier family 2, facilitated glucose transporter member 1 (Homo sapiens) (UniProt P11166); test: Inhibition of GLUT1 in human CCRF-CEM cells assessed as upregulation of GRP78 expression at 10 uM measured after 6 hrs by Western blot analysis; type: cell-based; in short: as §1
T1 sequence (whole entry): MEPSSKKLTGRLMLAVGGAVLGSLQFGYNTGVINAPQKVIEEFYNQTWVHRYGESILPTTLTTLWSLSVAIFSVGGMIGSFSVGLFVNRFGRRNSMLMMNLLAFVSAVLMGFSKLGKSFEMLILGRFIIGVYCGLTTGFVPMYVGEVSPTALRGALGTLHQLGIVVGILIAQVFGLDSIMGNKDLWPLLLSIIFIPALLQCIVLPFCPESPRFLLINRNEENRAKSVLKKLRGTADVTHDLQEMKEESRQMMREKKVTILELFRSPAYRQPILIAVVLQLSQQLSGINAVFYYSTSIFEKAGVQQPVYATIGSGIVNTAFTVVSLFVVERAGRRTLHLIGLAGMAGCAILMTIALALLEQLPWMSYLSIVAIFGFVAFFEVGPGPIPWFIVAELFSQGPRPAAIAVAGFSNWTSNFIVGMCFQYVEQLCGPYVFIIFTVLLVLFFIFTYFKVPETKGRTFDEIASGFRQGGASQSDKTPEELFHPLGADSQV

[5] = test system: MDA-MB-231; test: Cytotoxicity against human MDA-MB-231 cells assessed as reduction in cell viability measured after 48 hrs by Hoechst 33342/propidium iodide staining based imaging analysis; type: functional
In short: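 Cells were seeded at 10,000 per well (HS-27 at 3,000) in 10% FBS RPMI (leukemic lines) or DMEM (MDA-MB-231, HS-27). Compound in DMSO (1% v/v final) at 0.5–100 µM for 48 h. Hoechst 33342 and PI were added 2 h before automated imaging; dead cells were co-stained. Quadruplicates. CC50 was taken by linear interpolation between the two concentrations nearest 50% death.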

[6] = Toxicity in SCID mouse assessed as death at 500 mg/kg, ip administered as single dose; type: organism-based; details: in vivo
In short: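 SCID mice aged 8–10 weeks were kept in individually ventilated cages on a 12 h light/dark cycle with autoclaved pellets and water ad libitum.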

[7] = Cytotoxicity against human WBC assessed as cell viability at higher concentration measured after 48 hrs by MTT assay relative to control; type: tissue-based
[8] = test system: CCRF-CEM; test: Cell cycle arrest in human CCRF-CEM cells assessed as decrease in accumulation at G0/G1 phase measured after 72 hrs by NIM-DAPI staining based flow cytometry; type: functional
In short: (§2)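 An asynchronous CEM culture was seeded at 100,000 cells/well in 1 mL complete RPMI and exposed to 10, 25 or 50 μM for 72 h. Controls were untreated cells, DMSO and hydrogen peroxide. Cells were pelleted at 262 g, resuspended, and stained with NIM-DAPI, which permeabilizes and stains DNA in one step. About 100,000 events per sample were read by flow cytometry. Triplicates.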

[9] = Cytotoxicity against human WBC assessed as reduction in cell viability measured after 48 hrs by MTT assay; type: tissue-based
In short: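 WBCs were isolated from donor blood by HiSep density centrifugation, followed by RBC lysis and PBS washes, and held overnight at 37 °C with 5% CO2. Compound at 2.5–100 μM for 48 h. After two PBS washes, MTT was added for 4 h at 37 °C, formazan was dissolved in DMSO, and absorbance was read at 570 nm. IC50 taken from the dose-response curve.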

[10] = Toxicity in SCID mouse xenografted with human CCRF-CEM cells assessed as body weight loss at 50 mg/kg, ip administered daily for 5 days with 2 days interval for 18 days; type: organism-based; details: in vivo, 432 h, time 18 day
[11] = test system: CCRF-CEM; test: Cell cycle arrest in human CCRF-CEM cells assessed as increase in accumulation at sub-G0/G1 phase measured after 72 hrs by NIM-DAPI staining based flow cytometry; type: functional; in short: as §2
[12] = Toxicity in SCID mouse assessed as distress at 1000 mg/kg, ip administered as single dose measured within 6 hrs; type: organism-based; details: in vivo
[13] = test system: CCRF-CEM; test: Antitumor activity against human CCRF-CEM cells xenografted in SCID mouse assessed as reduction in tumor growth at 50 mg/kg, ip administered daily for 5 days with 2 days interval for 18 days; type: functional, organism-based; details: time 18.0 day
In short: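 SCID mice aged 8-10 weeks, in individually ventilated cages on a 12 h light/dark cycle, autoclaved pellets and water ad libitum. 1×10^5 CEM cells were injected on the back to form palpable tumors, which were minced and regrafted. Compound given 50 mg/kg i.p. on days 1-5, 8-12 and 15-18. Saline vehicle group; doxorubicin 20 mg/kg i.p. reference group. n=6 per group. Tumor volume by caliper every two days as (width)² x length/2.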

[14] = test system: CCRF-CEM; test: Induction of apoptosis in human CCRF-CEM cells assessed as early apoptotic cells at CC50 measured after 24 hrs by AnnexinV-FITC/propidium iodide staining based flow cytometry analysis relative to control; type: functional
In short: (§3)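 CCRF-CEM cells in RPMI with 10% FBS were seeded in 24-well plates, incubated overnight, given fresh medium, then treated for 24 h. Cells were PBS-washed, spun at 500 g for 5 min at 4 °C, and resuspended in ice-cold binding buffer. They were stained with annexin V-FITC and PI for 15 min on ice in the dark, then read by flow cytometry. Untreated cells were the negative control; triplicates.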

[15] = test system: CCRF-CEM; test: Induction of apoptosis in human CCRF-CEM cells assessed as late apoptotic cells at CC50 measured after 24 hrs by AnnexinV-FITC/propidium iodide staining based flow cytometry analysis relative to control; type: functional; in short: as §3

O=C(CN1C(=O)S/C(=C/c2ccco2)C1=O)Nc1ccc(Cl)c(Cl)c1
Activity [1]: 27.32% | Ratio IC50 [2]: 10

O=C(CN1C(=O)S/C(=C/c2ccco2)C1=O)Nc1nc2ccccc2s1
Activity [3]: Active | inhibition [4]: Active | CC50 [5]: 45.1 µM | Activity [6]: Non-Toxic | Activity [7]: > 62% | Activity [8]: Dose-dependent effect | IC50 [9]: 187 µM | Activity [10]: Non-Toxic | Activity [11]: Dose-dependent effect | Activity [12]: Non-Toxic | Activity [13]: Active | Activity [14]: 1.38% | Activity [15]: 55.87%
